≈ marks a conversion by molar mass, not a printed value. Where “and” joins values, the source holds several entries; their conditions need not be identical. Identical values can stand only once. Marks after values point to notes of the source that are not given here.
Tests used:
[1] = tested on: P. falciparum Pf3D7_0087/N9; experiment: P. falciparum SCID mouse 4-day dosing efficacy model; type: in vivo
[2] = tested on: P. yoelii DHODH; settings: cited from earlier work
[3] = tested on: P. falciparum Dd2 and resistant clones; experiment: microbe, parasite or virus in culture; type: cell-based; settings: Plasmodium falciparum, DD2|DSM265, read-out: DSM265 Dd2 EC50, Dd2/wt
[4] = tested on: G6PD-deficient human red blood cells; type: in vivo, NOD-SCID mice; settings: blood type A- G6PD-deficient human red blood cells
[5] = Pharmacokinetics in mice; type: in vivo; settings: female, Swiss outbred, mouse, plasma
How it was run: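 Single-dose PK in female Swiss outbred mice or male beagle dogs, dosed IV and orally in a range of formulations. Blood was drawn into anticoagulant tubes and plasma separated by centrifugation. Compound was quantified by LC/MS, typically in 2–6 animals per study, with SD given where n>2.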

[6] = 7-day repeat dose toxicity study in mice; type: in vivo; settings: highest dose tested, Day 7
How it was run: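 Mice received the test compound orally once daily at 25–200 mg/kg/day for 7 days in an exploratory (non-GLP) toxicology study. They were monitored daily for clinical signs, body weight and food consumption, with haematology, clinical chemistry and histopathology. Plasma toxicokinetic parameters, including average concentration over the dosing interval, were derived on day 1 and day 7.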

[7] = tested on: P. falciparum gametocytes stages IV–V; experiment: Gametocyte assay stages IV–V; type: cell-based
[8] = Protein binding in assay media; type: in vitro ADME; settings: 0.5% Albumax II in RPMI-1640
[9] = Plasma protein binding, rat; type: in vitro ADME
[10] = tested on: P. cynomolgi liver-stage parasites; experiment: P. cynomolgi liver-stage model; type: cell-based
[11] = tested on: P. falciparum early stage gametocytes stage III – IV; strain NF54; experiment: Early stage gametocyte assay; type: cell-based
[12] = tested on: P. berghei DHODH; settings: cited from earlier work
[13] = Plasma protein binding, mouse; type: in vitro ADME
[14] = target: pig DHODH (Sus scrofa, UniProt F1S3B0); experiment: DHODH inhibition, DCIP spectrophotometric assay; type: biochemical
Sequence of pig DHODH (F1S3B0 1-395): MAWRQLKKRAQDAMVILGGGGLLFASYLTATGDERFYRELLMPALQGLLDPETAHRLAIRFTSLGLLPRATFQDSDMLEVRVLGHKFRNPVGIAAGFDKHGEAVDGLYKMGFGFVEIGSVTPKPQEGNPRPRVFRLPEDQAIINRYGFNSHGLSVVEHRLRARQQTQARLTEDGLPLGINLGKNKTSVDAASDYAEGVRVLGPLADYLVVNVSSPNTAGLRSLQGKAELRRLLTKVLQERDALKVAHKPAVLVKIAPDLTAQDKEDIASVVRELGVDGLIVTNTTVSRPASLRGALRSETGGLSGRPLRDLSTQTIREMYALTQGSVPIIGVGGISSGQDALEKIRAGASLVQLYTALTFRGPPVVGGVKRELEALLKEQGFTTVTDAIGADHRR

[15] = tested on: P. falciparum parasites; experiment: Drug combination, fixed-ratio isobologram method; type: cell-based; settings: artemisinin derivatives, OZ439, chloroquine, piperaquine, pyronaridine, mefloquine, lumefantrine, atovaquone, proguanil, P218, pyrimethamine
[16] = tested on: key CYP enzymes (not individually named); experiment: CYP inhibition in human liver microsomes; type: in vitro ADME
How it was run: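 Inhibition of CYP isoforms was measured by a substrate-specific approach in human liver microsomes.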

[17] = Intravenous pharmacokinetics in monkeys and dogs; type: in vivo; settings: male (dogs), female (monkeys), macaque (monkeys), beagle (dogs), monkey, dog, plasma
How it was run: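 Male beagle dogs and female macaque monkeys received a single intravenous dose. Blood was collected into anticoagulant tubes and plasma was separated by centrifugation. Parent compound and metabolites were quantified by LC/MS. Typically 2–6 animals were used per study, with standard deviation given where n>2.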

[18] = target: rabbit DHODH (Oryctolagus cuniculus, UniProt G1SWF3); experiment: DHODH inhibition, DCIP spectrophotometric assay; type: biochemical
Sequence of rabbit DHODH (G1SWF3 1-395): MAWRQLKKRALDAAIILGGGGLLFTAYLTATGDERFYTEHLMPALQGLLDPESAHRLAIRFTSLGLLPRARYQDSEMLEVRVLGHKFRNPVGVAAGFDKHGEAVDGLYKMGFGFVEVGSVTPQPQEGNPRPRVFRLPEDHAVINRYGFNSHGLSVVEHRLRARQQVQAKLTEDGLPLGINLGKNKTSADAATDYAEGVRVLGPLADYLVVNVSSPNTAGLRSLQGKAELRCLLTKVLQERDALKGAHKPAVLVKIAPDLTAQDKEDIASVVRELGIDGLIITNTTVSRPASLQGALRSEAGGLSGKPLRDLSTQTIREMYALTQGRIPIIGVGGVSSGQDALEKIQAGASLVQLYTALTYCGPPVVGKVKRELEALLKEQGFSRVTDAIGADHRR

[19] = Cardiac safety by telemetry in conscious dogs; type: in vivo
[20] = target: P. cynomolgi DHODH (Plasmodium cynomolgi, UniProt K6UE05); experiment: DHODH inhibition, DCIP spectrophotometric assay; type: biochemical
[21] = Caco-2 permeability; type: in vitro ADME; settings: human, Caco-2
[22] = tested on: Caco-2 cell monolayers; experiment: Caco-2 permeability; type: in vitro ADME
[23] = target: CYP2C19 (Homo sapiens, UniProt P33261); experiment: Metabolism by individual human CYP enzymes; type: in vitro ADME; settings: CYP2C19 Supersomes
Sequence of CYP2C19 (P33261 whole entry): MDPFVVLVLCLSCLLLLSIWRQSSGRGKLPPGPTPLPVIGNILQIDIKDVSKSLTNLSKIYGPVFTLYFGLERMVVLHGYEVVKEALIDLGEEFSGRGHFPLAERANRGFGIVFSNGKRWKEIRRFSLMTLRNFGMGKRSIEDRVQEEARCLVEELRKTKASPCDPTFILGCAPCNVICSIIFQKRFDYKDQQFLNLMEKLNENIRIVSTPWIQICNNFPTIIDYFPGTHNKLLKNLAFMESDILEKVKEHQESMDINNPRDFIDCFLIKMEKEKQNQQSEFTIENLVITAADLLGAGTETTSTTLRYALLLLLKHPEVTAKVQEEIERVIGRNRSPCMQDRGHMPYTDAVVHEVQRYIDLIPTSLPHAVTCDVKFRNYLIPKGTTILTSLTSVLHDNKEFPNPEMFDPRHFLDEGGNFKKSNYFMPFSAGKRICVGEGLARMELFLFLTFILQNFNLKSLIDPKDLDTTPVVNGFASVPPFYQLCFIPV

[24] = tested on: CYP enzymes; experiment: CYP induction in human hepatocytes; type: in vitro ADME
[25] = 10-day repeat dose toxicity study in dogs; type: in vivo; settings: highest dose tested, Day 1
How it was run: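 Male beagle dogs were dosed orally every other day in the fed state over a 10-day repeat-dose exploratory (non-GLP) toxicology study. They were monitored daily for clinical signs, body weight and food consumption, with haematology, clinical chemistry and histopathology. Plasma toxicokinetics were taken on day 1 to give Cav, and full toxicokinetics were not collected after the final dose.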

[26] = tested on: P. falciparum 3D7; experiment: Blood-stage phenotype and development by microscopy; type: cell-based; settings: 10xEC50, 48 h
How it was run: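 Giemsa-stained smears were scored by microscopy, at least 200 cells per condition, for stage arrest and morphology. Standard antimalarials served as controls.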

[27] = tested on: Salmonella typhimurium-E. coli; experiment: 5-strain bacterial reverse mutation assay
[28] = tested on: P. falciparum 3D7; experiment: In vitro killing curves / 48 h growth assay, P. falciparum 3D7 blood stage; type: cell-based
[29] = Human pharmacokinetic prediction
[30] = target: human ether-a-go-go related gene (hERG) K+ channel (Homo sapiens, UniProt Q12809); experiment: hERG patch clamp assay; type: cell-based
Sequence of human ether-a-go-go related gene (hERG) K+ channel (Q12809 whole entry): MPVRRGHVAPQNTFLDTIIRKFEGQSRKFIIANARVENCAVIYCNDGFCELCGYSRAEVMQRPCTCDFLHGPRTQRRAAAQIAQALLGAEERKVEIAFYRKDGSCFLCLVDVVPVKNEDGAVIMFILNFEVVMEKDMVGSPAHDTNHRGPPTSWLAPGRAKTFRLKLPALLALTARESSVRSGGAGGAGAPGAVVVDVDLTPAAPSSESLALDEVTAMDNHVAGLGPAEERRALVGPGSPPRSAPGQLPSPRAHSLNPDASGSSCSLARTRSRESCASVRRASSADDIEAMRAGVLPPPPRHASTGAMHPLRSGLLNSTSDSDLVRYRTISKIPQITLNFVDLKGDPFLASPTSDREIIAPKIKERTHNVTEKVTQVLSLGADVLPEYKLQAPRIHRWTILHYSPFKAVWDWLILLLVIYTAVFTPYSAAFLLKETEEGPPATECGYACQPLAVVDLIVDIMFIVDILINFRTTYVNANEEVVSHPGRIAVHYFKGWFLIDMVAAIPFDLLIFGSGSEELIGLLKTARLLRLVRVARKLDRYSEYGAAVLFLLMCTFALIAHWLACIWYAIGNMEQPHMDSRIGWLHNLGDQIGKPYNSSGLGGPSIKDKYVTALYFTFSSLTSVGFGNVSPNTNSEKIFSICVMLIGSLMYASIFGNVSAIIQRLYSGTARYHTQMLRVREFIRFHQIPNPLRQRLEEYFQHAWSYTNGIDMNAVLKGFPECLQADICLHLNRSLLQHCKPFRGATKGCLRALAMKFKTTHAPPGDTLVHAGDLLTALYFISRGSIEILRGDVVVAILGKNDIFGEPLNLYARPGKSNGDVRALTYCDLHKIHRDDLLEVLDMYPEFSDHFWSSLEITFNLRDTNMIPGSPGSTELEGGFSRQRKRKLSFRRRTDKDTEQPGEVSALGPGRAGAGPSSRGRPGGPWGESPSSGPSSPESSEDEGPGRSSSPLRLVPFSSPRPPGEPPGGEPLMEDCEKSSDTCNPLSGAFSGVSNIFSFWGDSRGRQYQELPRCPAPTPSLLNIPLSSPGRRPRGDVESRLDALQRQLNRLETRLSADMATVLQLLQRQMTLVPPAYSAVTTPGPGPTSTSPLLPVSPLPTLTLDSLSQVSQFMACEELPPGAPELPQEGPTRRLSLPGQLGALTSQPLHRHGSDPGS

[31] = target: CYP2C8 (Homo sapiens, UniProt P10632); experiment: Metabolism by individual human CYP enzymes; type: in vitro ADME; settings: CYP2C8 Supersomes
Sequence of CYP2C8 (P10632 whole entry): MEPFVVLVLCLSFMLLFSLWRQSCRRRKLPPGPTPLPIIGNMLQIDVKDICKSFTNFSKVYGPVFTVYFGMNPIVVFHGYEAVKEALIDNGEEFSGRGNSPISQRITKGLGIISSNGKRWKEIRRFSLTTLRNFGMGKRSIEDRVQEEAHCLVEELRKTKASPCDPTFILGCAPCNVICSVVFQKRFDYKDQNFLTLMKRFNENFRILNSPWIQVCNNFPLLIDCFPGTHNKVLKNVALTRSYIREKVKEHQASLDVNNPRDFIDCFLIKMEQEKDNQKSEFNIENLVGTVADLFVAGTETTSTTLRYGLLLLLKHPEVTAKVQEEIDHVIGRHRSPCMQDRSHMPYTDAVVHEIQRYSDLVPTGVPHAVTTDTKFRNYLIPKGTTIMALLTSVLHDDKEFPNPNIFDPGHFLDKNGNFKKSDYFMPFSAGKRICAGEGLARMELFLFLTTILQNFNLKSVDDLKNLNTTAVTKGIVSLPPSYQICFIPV

[32] = target: panel of 106 human receptors and ion channels; experiment: Cerep panel of 106 human receptors and ion channels; type: binding
[33] = Plasma protein binding, dog; type: in vitro ADME
[34] = tested on: panel of human kinases; experiment: Panel of human kinases; type: biochemical; settings: University of Dundee
[35] = determined 24 h after the last dose

Cc1cc(Nc2ccc(S(F)(F)(F)(F)F)cc2)n2nc(C(C)(F)F)nc2n1 [DSM265, 2-(1,1-difluoroethyl)-5-methyl-[N-[4-(pentafluorosulfanyl)phenyl]1,2,4]triazolo[1,5-a]pyrimidin-7-amine]
blood concentration 23 h after the last dose, estimate of the MPC ([1]; 13 mg/kg/day (6.4 mg/kg b.i.d.), oral, 4 days): 0.53 µg/mL
SCID mouse in vivo MPC (plasma) ([1]; blood converted to plasma with blood to plasma ratio 0.5): 1.1 ^c μg/mL
Unbound SCID mouse in vivo MPC (plasma) ([1]; corrected with fraction unbound 0.001): 0.0011 µg/mL
ED90 [1, 35]: 1.5 mg/kg/12 h
dose at the MPC [1, 35]: 6.4 mg/kg/12 h
activity against P. yoelii DHODH [2]: poor activity
EC50 [3]: 0.0022 µg/mL (≈ 0.0053 µM)
hemolytic toxicity [4]: not hemolytic
half-life [5]: 2 to 4 h
average plasma concentration within a dosing interval (Cav) [6]: 11700 ng/mL
EC50, gametocytes stages IV–V [7]: no activity
EC50 ([7]; Plasmodium falciparum, read-out: EC50, gametocytes stages IV–V): > 16 µg/mL
Fraction unbound in assay media [8]: 0.17 ^b
fraction unbound [9]: 0.023
activity against small forms (non-dividing hypnozoite) [10]: poor activity
EC50 ([10]; Plasmodium cynomolgi, read-out: EC50, liver-stage large form (multinucleated schizont)): 0.13 µg/mL (≈ 0.313 µM)
EC50 ([11]; Plasmodium falciparum, NF54, read-out: EC50, early stage gametocytes stage III – IV): > 0.42 µg/mL
EC50, early stage gametocytes stage III – IV ([11]; strain NF54): no activity
activity against P. berghei DHODH [12]: poor activity
fraction unbound [13]: 0.003
IC50 [14]: > 98.7 µM
interaction with other antimalarials [15]: additive
IC50 [16]: > 10 µg/mL
half-life [17]: 10 to 45 h
IC50 [18]: > 98.7 µM
concentration at 24 h ([19]; dog, plasma, oral, 300 mg/kg): 1300 ng/mL
ECGs ([19]; oral doses of 30 and 300 mg/kg): within normal limits
IC50 [20]: 0.012 µM
Papp A→B [21]: > 30 ×10⁻⁶ cm/s
BCS classification ([22]; from high permeability and low aqueous solubility): BCS Class II
substrate for Pgp and BCRP ([22]; with verapamil and fumitremorgin C): not a substrate
extent of metabolism [23]: 0.039 μL/min/pmol CYP
CYP induction [24]: did not induce CYP enzymes
average plasma concentration within a dosing interval (Cav) [25]: 16400 ng/mL
blood-stage phenotype after treatment [26]: arrested parasites in the young trophozoite-stage
mutagenic activity (Ames test) [27]: non-mutagenic
EC50 ([28]; Plasmodium falciparum, 3D7, 48 h, read-out: P. falciparum 3D7 in vitro growth assay EC50): 0.0046 µg/mL (≈ 0.0111 µM)
lag-phase prior to parasite killing ([28]; at 1xEC50): 96 h
lag-phase prior to parasite killing ([28]; at 3xEC50 and above): 24 to 48 h
Unbound in vitro MPC (kill assay) ([28]; corrected with fraction unbound in 0.5% Albumax II in RPMI-1640): 0.002 µg/mL and 0.0020 µg/mL
P. falciparum 3D7 in vitro MPC (kill assay) ([28]; minimum parasiticidal concentration = 3xEC50): 0.014 μg/mL and 0.014 ^a μg/mL
plasma MPC used for the human dose prediction [29]: 1 to 2 µg/mL
IC50 [30]: 1.59 to 6.98 µM
extent of metabolism [31]: 0.032 μL/min/pmol CYP
IC50 values for the full panel [32]: > 4.2 µg/mL
fraction unbound [33]: 0.006
activity against a panel of human kinases [34]: minimal activity

Reference: paper PMC4539048 (Science translational medicine, 2015)
